The values that follow come from ChEMBL document CHEMBL4823248, “Pyrazole Agonist of the Apelin Receptor Improves Symptoms of Metabolic Syndrome in Mice” (J Med Chem, 2021).

A word on the EC50: it is the concentration at which the effect is half-maximal. What is called half-life is the time in which the quantity being followed falls by half. A word on the Cmax: it is the highest concentration seen after dosing. Usually inhibition stands for the drop in the measured response relative to a control, in per cent. A low value points to a weak effect. What is called CL/F is the apparent clearance, not corrected for the fraction that reaches the circulation. One may read the AUC as the area under the concentration-time curve, a measure of exposure. A low value points to less exposure.

Data set [1] in a line: Intrinsic clearance in human pooled liver microsomes at 1 uM incubated up to 120 mins in presence of NADPH by LC-MS analysis. The note with it: read-out: CLH. Format: ADME, Microsome. (Liver microsomes are a subcellular fraction often used to study metabolism.)
Data set [2] addresses T1, Apelin receptor (Homo sapiens, UniProt P35414).
T1 sequence (P35414 whole entry): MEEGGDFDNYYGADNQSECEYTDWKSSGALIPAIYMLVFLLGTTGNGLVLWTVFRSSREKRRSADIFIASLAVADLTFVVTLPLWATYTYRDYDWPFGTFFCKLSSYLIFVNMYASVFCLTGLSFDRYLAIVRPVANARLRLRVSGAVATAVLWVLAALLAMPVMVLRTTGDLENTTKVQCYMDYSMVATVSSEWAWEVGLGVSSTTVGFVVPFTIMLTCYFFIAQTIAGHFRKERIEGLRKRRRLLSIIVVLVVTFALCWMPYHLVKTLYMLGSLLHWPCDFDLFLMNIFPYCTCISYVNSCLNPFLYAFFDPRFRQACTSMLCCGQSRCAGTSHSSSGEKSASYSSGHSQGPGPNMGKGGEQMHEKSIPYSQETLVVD
In words: Agonist activity at human AGTRL1 expressed in CHO-K1 cells assessed as induction of beta-arrestin 2 recruitment incubated for 90 mins by PathHunter assay. It counts as functional, cell-based.

Data set [3] concerns the target T1, Apelin receptor. The data set can be described thus: Agonist activity at human APJ receptor expressed in CHO cells assessed as inhibition of forskolin-induced cAMP accumulation measured after 30 mins by TR-FRET assay. A general note: Cyclic AMP is a second messenger, typically raised through Gs and lowered through Gi signalling.
Data set [4] in a line: Half life in human pooled liver microsomes at 1 uM incubated up to 120 mins in presence of NADPH by LC-MS analysis. Format: ADME, Microsome.
A short description of data set [5]: Protein binding in human plasma at 10 uM measured after 4 hrs by LC-MS/MS analysis. The note with it: read-out: PPB (converted). It counts as ADME, cell-free. The method in brief:
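Human plasma spiked at 10 μM, dialyzed against phosphate/NaCl buffer by rapid equilibrium dialysis for 4 h at 37 °C with shaking at 100 rpm. Samples matrix-matched, protein precipitated with cold acetonitrile/formic acid, and analyzed by LC−MS/MS. Three independent samples.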

The nature of data set [6]: Half life in CD-1 mouse plasma at 15 mg/kg, ip measured up to 24 hrs by LC-MS/MS analysis. It counts as ADME, organism-based. The method in brief:
(§1)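 Male CD-1 mice, about 10 weeks old, acclimated 72 h. Single 15 mg/kg IP dose formulated in modified citrate buffer (pH 6). Animals sacrificed at 0.5, 1, 2, 4, 8 and 24 h to collect plasma and brain samples. Cmax, AUC_all, CL and T1/2 determined.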

Data set [7] in a line: Cmax in CD-1 mouse brain at 15 mg/kg, ip measured up to 24 hrs by LC-MS/MS analysis. More on the design: route intraperitoneal, dose 15 mg/kg, time <=24. It counts as ADME, organism-based. Put shortly:
as §1

Data set [8] can be described thus: Cmax in CD-1 mouse plasma at 15 mg/kg, ip measured up to 24 hrs by LC-MS/MS analysis. It counts as ADME, organism-based. More on the design: route intraperitoneal, dose 15 mg/kg, time <=24. The method in brief:
as §1

For data set [9], the target named is Voltage-gated inwardly rectifying potassium channel KCNH2 (Homo sapiens, UniProt Q12809). The data set can be described thus: Displacement of [3H]astemizole from human ERG at 10 uM measured after 60 mins by scintillation counter method. Conditions: 1 h; call rule not given here. Put shortly:
(§2)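 Competition binding using 4 μg hERG-expressing membranes with ~3 nM [3H]astemizole for 60 min in pH 7.4 HEPES buffer with 0.1% BSA. Terminated by filtration onto polyethyleneimine-soaked GF/B filters, washed with ice-cold buffer, and counted with scintillant. At least two runs in duplicate.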
In general terms: Displacement assays read how much labelled ligand stays bound in the presence of the test substance.

The target in data set [10] is hERG (KCNH2) (Homo sapiens, UniProt Q12809). In words: Displacement of [3H]astemizole from human ERG at 10 uM measured after 60 mins by scintillation counter method relative to control. The note with it: probe [3H]astemizole. The method in brief: as §2
hERG (KCNH2), sequence (Q12809 whole entry): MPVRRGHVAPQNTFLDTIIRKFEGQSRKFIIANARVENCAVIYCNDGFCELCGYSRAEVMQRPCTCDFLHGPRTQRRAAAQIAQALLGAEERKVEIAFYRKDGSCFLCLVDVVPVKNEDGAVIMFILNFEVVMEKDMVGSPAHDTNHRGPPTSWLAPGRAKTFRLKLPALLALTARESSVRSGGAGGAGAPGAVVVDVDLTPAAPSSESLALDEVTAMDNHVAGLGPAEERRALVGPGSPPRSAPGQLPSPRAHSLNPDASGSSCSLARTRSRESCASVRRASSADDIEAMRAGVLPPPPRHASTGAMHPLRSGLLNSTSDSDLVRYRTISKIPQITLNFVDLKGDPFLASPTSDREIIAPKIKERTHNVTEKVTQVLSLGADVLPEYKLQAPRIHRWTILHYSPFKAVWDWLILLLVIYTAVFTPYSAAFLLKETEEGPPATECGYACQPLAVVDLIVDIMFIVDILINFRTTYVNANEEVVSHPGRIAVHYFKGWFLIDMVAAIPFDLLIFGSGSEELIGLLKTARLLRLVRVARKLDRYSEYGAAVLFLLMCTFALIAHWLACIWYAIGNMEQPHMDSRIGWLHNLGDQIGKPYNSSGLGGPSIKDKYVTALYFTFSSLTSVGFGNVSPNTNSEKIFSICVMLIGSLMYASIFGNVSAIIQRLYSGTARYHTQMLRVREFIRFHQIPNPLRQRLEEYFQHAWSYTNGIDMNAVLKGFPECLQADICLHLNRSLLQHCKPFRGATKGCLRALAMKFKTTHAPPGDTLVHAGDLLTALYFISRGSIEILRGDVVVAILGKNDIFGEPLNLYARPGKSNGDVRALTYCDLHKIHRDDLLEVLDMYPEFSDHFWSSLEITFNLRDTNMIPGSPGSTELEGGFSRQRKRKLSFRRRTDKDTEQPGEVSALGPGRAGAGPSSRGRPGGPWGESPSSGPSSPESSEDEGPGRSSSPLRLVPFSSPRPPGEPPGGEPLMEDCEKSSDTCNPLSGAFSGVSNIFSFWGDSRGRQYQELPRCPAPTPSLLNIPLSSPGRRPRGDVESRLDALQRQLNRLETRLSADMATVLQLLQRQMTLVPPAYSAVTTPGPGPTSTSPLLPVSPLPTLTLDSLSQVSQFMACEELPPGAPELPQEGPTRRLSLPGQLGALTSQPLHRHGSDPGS
Data set [11] has as its target T2, Type-1 angiotensin II receptor (Homo sapiens, UniProt P30556).
T2 sequence (P30556 whole entry): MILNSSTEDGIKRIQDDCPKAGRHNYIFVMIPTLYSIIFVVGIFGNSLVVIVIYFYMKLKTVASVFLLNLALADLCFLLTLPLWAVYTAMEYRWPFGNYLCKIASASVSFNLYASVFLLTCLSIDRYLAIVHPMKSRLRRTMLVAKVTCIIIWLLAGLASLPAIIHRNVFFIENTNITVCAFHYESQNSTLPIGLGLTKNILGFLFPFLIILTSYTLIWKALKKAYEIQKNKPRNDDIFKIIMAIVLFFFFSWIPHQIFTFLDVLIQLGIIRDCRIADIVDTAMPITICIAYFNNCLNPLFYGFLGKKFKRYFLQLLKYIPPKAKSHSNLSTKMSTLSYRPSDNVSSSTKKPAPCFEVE
In words: Agonist activity at Galphaq16-fused human AGTR1 expressed in CHO cells assessed as stimulation of Ca2+ mobilization incubated for 1 hr by Calcium 5-dye based fluorescence based assay. It counts as functional, cell-based. The method in brief: (§3)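 CHO cells stably co-expressing Gαq16 with mouse APJ or human AGTR1; 20,000 hAGTR1 cells per well, plated 24 h at 37 °C. Loaded 1 h at 37 °C with Calcium 5 dye in HBSS buffer with 20 mM HEPES, 1% BSA, 10 μM probenecid, 1% DMSO final. Stimulated with compounds at various concentrations; fluorescence read on FLIPR Tetra. Duplicate, 2−3 runs.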

For data set [12], the target named is T3, Apelin receptor (Mus musculus, UniProt Q9WV08).
T3 sequence (Q9WV08 whole entry): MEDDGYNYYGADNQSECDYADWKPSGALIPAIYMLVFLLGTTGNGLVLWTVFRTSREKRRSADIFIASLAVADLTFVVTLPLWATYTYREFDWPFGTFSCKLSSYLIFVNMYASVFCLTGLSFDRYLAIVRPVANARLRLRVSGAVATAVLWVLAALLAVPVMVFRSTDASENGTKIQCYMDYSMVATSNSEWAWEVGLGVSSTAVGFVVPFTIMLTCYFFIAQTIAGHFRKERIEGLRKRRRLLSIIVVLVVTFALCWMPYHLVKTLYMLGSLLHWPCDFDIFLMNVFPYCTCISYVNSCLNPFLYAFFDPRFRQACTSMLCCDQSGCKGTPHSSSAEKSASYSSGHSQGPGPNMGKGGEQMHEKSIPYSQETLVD
In words: Agonist activity at Galphaq16-fused mouse APJ receptor expressed in CHO cells assessed as stimulation of Ca2+ mobilization incubated for 1 hr by Calcium 5-dye based fluorescence based assay. Format: cell-based. Put shortly: as §3

Data set [13] can be described thus: Clearance in CD-1 mouse plasma at 15 mg/kg, ip measured up to 24 hrs by LC-MS/MS analysis. It counts as ADME, organism-based. Put shortly:
as §1

The nature of data set [14]: Half life in CD-1 mouse brain at 15 mg/kg, ip measured up to 24 hrs by LC-MS/MS analysis. Format: ADME, organism-based. The method in brief:
as §1

Data set [15] can be described thus: AUC in CD-1 mouse plasma at 15 mg/kg, ip measured up to 24 hrs by LC-MS/MS analysis. It counts as ADME, organism-based. Also noted: route intraperitoneal, dose 15 mg/kg, time <=24. The method in brief: as §1
Data set [16] can be described thus: Kinetic solubility of the compound in pH 7.4 PBS buffer measured after 2 hrs by LC-MS/MS analysis. It counts as physicochemical. Conditions: read-out: Kinetic_solubility. The method in brief: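 20 mM DMSO stock diluted into PBS pH 7.4 to a targeted 400 μM. Agitated 2 h at room temperature, filtered through 1 μm glass fiber, and eluate diluted 400-fold in acetonitrile/water (1:1) for analysis.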

Data set [17] is described as follows: AUC in CD-1 mouse brain at 15 mg/kg, ip measured up to 24 hrs by LC-MS/MS analysis. Format: ADME, organism-based. Also noted: route intraperitoneal, dose 15 mg/kg, time <=24. The method in brief: as §1

Structures are written as SMILES.

Voltage-gated inwardly rectifying potassium channel KCNH2, sequence (Q12809 whole entry): as the sequence (Q12809 whole entry) above

As for `COc1cccc(OC)c1-c1cc(C(=O)N[C@@H](CCN2CCCCC2)Cc2nnc[nH]2)nn1C1CCCC1`, the CLint scaled at 1 µM in data set [1] came to 37.8 mL/min/kg. Moreover, the half-maximal effective concentration (EC50) in data set [2] stood at 523 nM; in [3], 134 nM. Also, the half-life at 1 µM in data set [4] is 33 min.

As to `COCCN(C)C(=O)C[C@H](CCN1CCCCC1)NC(=O)c1cc(-c2c(OC)cccc2OC)n(C2CCCC2)n1`, the EC50 was above 10000 nM in data set [2] and 2410 nM in data set [3].

For `COc1cccc(OC)c1-c1cc(C(=O)N[C@@H](CCN2CCCCCC2)CC(=O)NC2CCC2)nn1C1CCCC1.Cl`, in data set [1], the CLint scaled at 1 µM amounted to 32.4 mL/min/kg. In addition, the EC50 in data set [2] came to 159 nM; in data set [3], 8 nM. The half-life at 1 µM in data set [4] was 38 min.

As to `COc1cccc(OC)c1-c1cc(C(=O)N[C@@H](CCN2CCCCC2)CC(=O)Nc2nccs2)nn1C1CCCC1`, the CLint scaled at 1 µM in [1] came out at 46.7 mL/min/kg. Besides, the EC50 in data set [3] was 1 nM. In addition, in [4], the half-life at 1 µM was found to be 27 min.

As to `COc1cccc(OC)c1-c1cc(C(=O)N[C@@H](CCN2CCOCC2)CC(=O)NC2CCC2)nn1C1CCCC1.Cl`, in data set [1], the CLint scaled at 1 µM stood at 73.1 mL/min/kg. The EC50 was 1350 nM in data set [2] and 237 nM in data set [3]. The half-life at 1 µM in data set [4] was determined as 17 min.

As to `CC(C)NCC(O)COc1cccc2ccccc12` (centres undefined) [PROPRANOLOL], the fraction unbound at 4 h, 10 µM in data set [5] is 0.39.

As to `COc1cccc(OC)c1-c1cc(C(=O)N[C@@H](CCN2CCCCC2)CC(=O)N(C)c2nccs2)nn1C1CCCC1`, in data set [1], the CLint scaled at 1 µM was determined as 33.4 mL/min/kg. Moreover, the EC50 is 14 nM in data set [2] and 5 nM in [3]. Besides, the half-life at 1 µM in data set [4] turned out to be 37 min.

`COc1cccc(OC)c1-c1cc(C(=O)N[C@@H](CCN2C(C)CCCC2C)CC(=O)NC2CCC2)nn1C1CCCC1.Cl` (some centres undefined): in data set [1], the CLint scaled at 1 µM was 23.9 mL/min/kg. The results for the EC50 in data set [2] and in [3] were 459 nM and 33 nM, respectively. The half-life at 1 µM in data set [4] was 52 min.

With `COc1cccc(OC)c1-c1cc(C(=O)N[C@@H](CCN2CCCCC2)CC(=O)NC2CCC2)nn1C1CCCC1.Cl`, the half-life in data set [6] is 162 min; in data set [14], 804 min. The results for the Cmax in [7] and in data set [8] were 103 ng/mL and 1580 ng/mL, respectively. In addition, the “inhibition (INH)” value in [9] is on record as “Not Active”. Further, the CLint scaled at 1 µM in data set [1] came to 20 mL/min/kg. The compound further had an inhibition at 1 h, 10 µM in [10] below 50%. Besides, the EC50 is above 10000 nM in [11] and 22 nM in data set [12]. Besides, the CL/F in [13] turned out to be 83 mL/min/kg. For the same compound, the fraction unbound at 4 h, 10 µM in data set [5] is 0.09. For the same compound, in [4], the half-life at 1 µM was 62 min. Also, the AUC at 24 h turned out to be 3000 ng·h/mL in data set [15] and 1080 ng·h/mL in data set [17]. Moreover, the solubility kinetic at 2 h in [16] turned out to be 192 µM.

`COc1cccc(OC)c1-c1cc(C(=O)N[C@@H](CCN2CCCCC2)CC(=O)NC2CC(F)(F)C2)nn1C1CCCC1`: the CLint scaled at 1 µM in data set [1] was 32.4 mL/min/kg. Besides, in [4], the half-life at 1 µM is 38 min.

As to `COc1cccc(OC)c1-c1cc(C(=O)N[C@@H](CCN2CCCCC2)CC(=O)Nc2nnn[nH]2)nn1C1CCCC1`, the CLint scaled at 1 µM in data set [1] stood at 25.8 mL/min/kg. For the same compound, the half-life at 1 µM in [4] is 24.2 min.

On to `COc1cccc(OC)c1-c1cc(C(=O)N[C@@H](CCN2CCCCC2)CC(=O)N(C)C2CCC2)nn1C1CCCC1`, for which the CLint scaled at 1 µM in data set [1] worked out at 33.3 mL/min/kg. Besides, the EC50 in [2] was 326 nM; in data set [3] it was 105 nM. In [4], the half-life at 1 µM was found to be 37 min.
